From ChEMBL document CHEMBL3259519, “Targeting triple-negative breast cancer cells with 6,7-bis(hydroxymethyl)-1H,3H-pyrrolo[1,2-c]thiazoles” (Eur J Med Chem, 2014) come the findings set out here.

SMILES strings stand for the structures. Active and inactive are the calls of the source. The rule behind the calls is not given here. Bounds are passed on as bounds.

The test system of assay [1] is MCF7. As to the kind of experiment: Induction of DNA strand break in human MCF7 cells expressing ER and BRCA2 at IC50 after 48 hrs by alkaline comet assay. It is filed as functional, cell-based. The method in brief:
(§1)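 5x10^5 cells got IC50 or 3x IC50 for 48 h (DMSO 0.1%); H2O2-treated cells served as positive control. Cells in 1% low-melt agarose went onto slides precoated with normal-melt agarose. Slides were lysed overnight in alkaline buffer (2.5 M NaCl, EDTA, Tris, DMSO, Triton X-100). Electrophoresis ran in 300 mM NaOH/1 mM EDTA (pH>13) at 25 V for 15 min. Slides were neutralized in Tris pH 7.4 and stained with 25 µg/mL ethidium bromide for fluorescence microscopy.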

For assay [2], the system named is MCF7. As to the kind of experiment: Induction of DNA strand break in human MCF7 cells expressing ER and BRCA2 at 3 x IC50 after 48 hrs by alkaline comet assay. It is filed as functional, cell-based. The method in brief: as §1
Assay [3] concerns HCC1806. As to the kind of experiment: Induction of DNA strand break in ER, PR, HER2-deficient human HCC1806 cells at IC50 after 48 hrs by alkaline comet assay. It is filed as functional, cell-based. The method in brief: as §1
In assay [4] the test system is HCC1806. As to the kind of experiment: Induction of DNA strand break in ER, PR, HER2-deficient human HCC1806 cells at 3 x IC50 after 48 hrs by alkaline comet assay. It is filed as functional, cell-based. The method in brief:
as §1

Assay [5] deals with HCC1806. Put plainly: Antiproliferative activity against ER, PR, HER2-deficient human HCC1806 cells as growth inhibition after 24 hrs by MTT assay. Conditions: HCC1806, 24 h. It is filed as functional, cell-based. The method in brief:
(§2)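 Cells were seeded at 2x10^4/well and left to attach overnight. Compounds in DMSO were diluted in medium and applied for 24, 48, 72 or 96 h. Cells were then PBS-washed and given 0.5 mg/mL MTT (pH 7.4) at 37 °C for 4 h. Formazan was dissolved in acid isopropanol. IC50 came from dose-response curves by exponential decay fitting (r2>0.9), with 95% CI.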

Assay [6] has as its system HCC1806. Put plainly: Antiproliferative activity against ER, PR, HER2-deficient human HCC1806 cells as growth inhibition after 48 hrs by MTT assay. It is filed as functional, cell-based. Conditions: HCC1806, 48 h. The method in brief: as §2
The subject of assay [7] is HCC1806. Put plainly: Antiproliferative activity against ER, PR, HER2-deficient human HCC1806 cells as growth inhibition after 72 hrs by MTT assay. Particulars: HCC1806, 72 h. It is filed as functional, cell-based. The method in brief: as §2
In assay [8] the test system is HCC1806. Put plainly: Antiproliferative activity against ER, PR, HER2-deficient human HCC1806 cells as growth inhibition after 96 hrs by MTT assay. It is filed as functional, cell-based. Conditions: HCC1806, 96 h. The method in brief: as §2
Assay [9] relates to HCC1954. As to the kind of experiment: Antiproliferative activity against human HCC1954 cells expressing HER2 assessed as growth inhibition after 24 hrs by MTT assay. It is filed as functional, cell-based. Conditions: HCC1954, 24 h. The method in brief: as §2
Assay [10] relates to HCC1954. As to the kind of experiment: Antiproliferative activity against human HCC1954 cells expressing HER2 assessed as growth inhibition after 48 hrs by MTT assay. It is filed as functional, cell-based. Conditions: HCC1954, 48 h. The method in brief:
as §2

The test system of assay [11] is HCC1954. As to the kind of experiment: Antiproliferative activity against human HCC1954 cells expressing HER2 assessed as growth inhibition after 72 hrs by MTT assay. It is filed as functional, cell-based. Particulars: HCC1954, 72 h. The method in brief: as §2
Assay [12] deals with HCC1954. Put plainly: Antiproliferative activity against human HCC1954 cells expressing HER2 assessed as growth inhibition after 96 hrs by MTT assay. It is filed as functional, cell-based. Particulars: HCC1954, 96 h. The method in brief:
as §2

The subject of assay [13] is MCF7. As to the kind of experiment: Cytotoxicity against human MCF7 cells expressing ER and BRCA2 assessed as reduction of survival factor at IC50 incubated for 48 hrs measured after 12 days by crystal violet staining-based clonogenic assay. It is filed as functional, cell-based.
The test system of assay [14] is HCC1806. As to the kind of experiment: Cytotoxicity against ER, PR, HER2-deficient human HCC1806 cells as reduction of survival factor at IC50 incubated for 48 hrs measured after 12 days by crystal violet staining-based clonogenic assay. It is filed as functional.
The subject of assay [15] is MCF7. As to the kind of experiment: Cytotoxicity against human MCF7 cells expressing ER and BRCA2 assessed as reduction of total protein content at IC50 after 48 hrs by SRB assay relative to control. It is filed as functional. Set-up: scale not given: the % may be the effect or the level left.
The test system of assay [16] is HCC1806. As to the kind of experiment: Cytotoxicity against ER, PR, HER2-deficient human HCC1806 cells as reduction of total protein content at IC50 incubated for 48 hrs by SRB assay relative to control. It is filed as functional. Also noted: scale not given: the % may be the effect or the level left.
Assay [17] has as its system MCF7. Put plainly: Induction of apoptosis in human MCF7 cells expressing ER and BRCA2 assessed as decrease in viable cells at IC50 after 48 hrs by Annexin V/propidium iodide staining-based flow cytometry relative to control. It is filed as functional. The method in brief: (§3)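 2x10^6 cells were attached overnight, then given IC50 for 48 h (DMSO 0.1%). PBS-washed cells were stained with Annexin V-FITC and PI in binding buffer for 15 min at 4 °C in the dark. Flow cytometry used 488 nm excitation. Cells were gated as viable, apoptotic, late apoptotic/necrotic or necrotic, reported as mean ± SD (n≥5).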

Assay [18] deals with HCC1806. Put plainly: Induction of apoptosis in triple negative ER, PR, HER2-deficient human HCC1806 cells assessed as increase of late apoptotic/nectrotic cells at IC50 after 48 hrs by Annexin V/propidium iodide staining-based flow cytometry relative to control. It is filed as functional, cell-based. The method in brief:
as §3

Assay [19] has as its system HCC1806. As to the kind of experiment: Induction of apoptosis in triple negative ER, PR, HER2-deficient human HCC1806 cells assessed as decrease of viable cells at IC50 after 48 hrs by Annexin V/propidium iodide staining-based flow cytometry relative to control. It is filed as functional. The method in brief: as §3
Assay [20] deals with MCF7. Put plainly: Induction of apoptosis in human MCF7 cells expressing ER and BRCA2 assessed as increase of late apoptotic/nectrotic cells at IC50 after 48 hrs by Annexin V/propidium iodide staining-based flow cytometry relative to control. It is filed as functional, cell-based. The method in brief: as §3
Assay [21] deals with MCF7. Put plainly: Induction of apoptosis in human MCF7 cells expressing ER and BRCA2 assessed as increase of necrotic cells at IC50 after 48 hrs by Annexin V/propidium iodide staining-based flow cytometry relative to control. It is filed as functional, cell-based. The method in brief: as §3
Assay [22] concerns HCC1806. Put plainly: Induction of apoptosis in triple negative ER, PR, HER2-deficient human HCC1806 cells assessed as increase of necrotic cells at IC50 after 48 hrs by Annexin V/propidium iodide staining-based flow cytometry relative to control. It is filed as functional, cell-based. The method in brief: as §3
For assay [23], the system named is MCF7. Put plainly: Cell cycle arrest in human MCF7 cells expressing ER and BRCA2 assessed as decrease in accumulation at G0/G1 phase at IC50 after 48 hrs by propidium staining-based FACS analysis. It is filed as functional. The method in brief: (§4)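 2x10^6 cells were attached overnight, then exposed to IC50 for 48 h (DMSO 0.1%). They were fixed in ice-cold 70% ethanol for 30 min in the dark, PBS-washed and stained with PI/RNase for 15 min at RT. Flow cytometry used 488 nm excitation and a 585/42 filter. Sub-G0, G0/G1, S and G2/M fractions were reported as mean ± SD (n≥5).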

The test system of assay [24] is MCF7. Put plainly: Cell cycle arrest in human MCF7 cells expressing ER and BRCA2 assessed as increase in accumulation at S phase at IC50 after 48 hrs by propidium staining-based FACS analysis. It is filed as functional. The method in brief: as §4
For assay [25], the system named is MCF7. Put plainly: Cell cycle arrest in human MCF7 cells expressing ER and BRCA2 assessed as blockade at G2/M phase at IC50 after 48 hrs by propidium staining-based FACS analysis. It is filed as functional. The method in brief:
as §4

Assay [26] concerns HCC1806. As to the kind of experiment: Cell cycle arrest in ER, PR, HER2-deficient human HCC1806 cells as blockade at G0/G1 phase at IC50 after 48 hrs by propidium staining-based FACS analysis. It is filed as functional. The method in brief: as §4
Assay [27] has as its system HCC1806. As to the kind of experiment: Cell cycle arrest in ER, PR, HER2-deficient human HCC1806 cells as accumulation at S phase at IC50 after 48 hrs by propidium staining-based FACS analysis. It is filed as functional. The method in brief:
as §4

Assay [28] has as its system HCC1806. Put plainly: Cell cycle arrest in ER, PR, HER2-deficient human HCC1806 cells as accumulation at G2/M phase at IC50 after 48 hrs by propidium staining-based FACS analysis. It is filed as functional. The method in brief:
as §4

For the molecule `Cc1c(CO)c(CO)c2n1[C@@H](c1ccccc1)SC2`, the result in the assay with MCF7 [1], in the assay with MCF7 [2], in the assay on HCC1806 [3], in the assay on HCC1806 [4], with MCF7 [13] and with HCC1806 [18] was Active. Further, the result in the assay with MCF7 [20], with MCF7 [21], in the assay with HCC1806 [22], in the assay with MCF7 [23], in the assay on MCF7 [24] and in the assay with MCF7 [25] was Active. Moreover, in the assay with HCC1806 [26], the result was Active. The half-inhibitory concentration (IC50) in the assay on HCC1806 [5] was more than 100 µM; in the assay with HCC1806 [6], 81.4 µM; in the assay with HCC1806 [7] it was 51.3 µM; with HCC1806 [8], 13.9 µM; in the assay with HCC1954 [9] it was 98.2 µM; in the assay with HCC1954 [10], 27 µM. Further, the results for the concentration for half-maximal inhibition (IC50) in the assay on HCC1954 [11] and with HCC1954 [12] were 26.2 µM and 24.9 µM, respectively. In addition, the Activity in the assay with HCC1806 [14] is listed as less than 2%; in the assay with MCF7 [15], 50%; in the assay with HCC1806 [16] it was 50%; with MCF7 [17] it was 55%; with HCC1806 [19] it was 60%. Further, the result in the assay on HCC1806 [27] and with HCC1806 [28] was inactive.

Take `Cc1c(CO)c(CO)c2n1[C@H](c1ccccc1)SC2`: the IC50 in the assay with HCC1806 [5] was more than 100 µM; in the assay on HCC1806 [6], 63.1 µM; in the assay with HCC1806 [7], 78.5 µM; in the assay with HCC1806 [8] it was 28.7 µM; in the assay on HCC1954 [9], more than 100 µM; in the assay with HCC1954 [10], 56.8 µM. The IC50 in the assay on HCC1954 [11] is 14.8 µM; in the assay on HCC1954 [12], 11.8 µM.
